pEC50: −log10 of the molar value. The source made the active and inactive calls. The rule behind the calls is not given here.
What was measured:
Mus musculus [1] = test: Toxicity in C57BL/6 mouse assessed as macroscopic abnormalities of liver at 677 to 2000 mg/kg, ig after 14 consecutive days; format: organism-based; details: in vivo, po
Mus musculus [2] = test: Toxicity in C57BL/6 mouse assessed as effect on food intake at 677 to 2000 mg/kg, ig measured continuously during first 4 hrs, intermittently for following 24 hrs and occasionally thereafter for 14 consecutive days; format: organism-based; details: in vivo, po
Mus musculus [3] = test: Induction of cell proliferation in C57BL/6 mouse hippocampal neurons in CA1 region assessed as BrdU-incorporation at 30 mg/kg, po administered via gavage for 7 days by immunohistochemical analysis (reference value: 2.3%); format: functional
Procedure, shortened: (§1)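 C57BL/6 mice, 12 weeks old, n = 6, individually housed beforehand without wheels. Compound gavaged 30 mg/kg/day for 7 days with daily IP BrdU 50 mg/kg; BrdU+ cells counted by immunohistochemistry per hippocampal volume; two-way ANOVA.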

[4] = Metabolic stability in Sprague-Dawley rat liver microsomes assessed as metabolic rate constant at 100 uM up to 180 mins by HPLC-UV analysis; details: 3 h
Mus musculus [5] = test: Induction of cell proliferation in C57BL/6 mouse hippocampal neurons in DG region assessed as BrdU-incorporation at 0.5 uL/hr, icv for 7 days by immunohistochemical analysis (reference value: 7.8%); format: functional
Mus musculus [6] = test: Toxicity in C57BL/6 mouse assessed as macroscopic abnormalities of stomach at 677 to 2000 mg/kg, ig after 14 consecutive days; format: organism-based; details: in vivo, po
Mus musculus [7] = test: Toxicity in C57BL/6 mouse assessed as histological abnormalities of liver at 2000 mg/kg, ig after 14 consecutive days by hematoxylin/eosin dye-based microscopic analysis; format: organism-based; details: in vivo, po, 336 h
Procedure, shortened: (§2)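 Adult C57BL/6 mice, 12 weeks old, single intragastric doses of 0, 677, 1333 or 2000 mg/kg (n = 6 per dose, 3 male/3 female); behaviour and mortality observed over 14 days; liver, heart, lung and brain examined by HE staining at 2000 mg/kg.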

[8] = Half life in Sprague-Dawley rat liver microsomes at 100 uM up to 180 mins by HPLC-UV analysis
Mus musculus [9] = test: Induction of cell proliferation in C57BL/6 mouse hippocampal neurons in CA2 region assessed as BrdU-incorporation at 30 mg/kg, po administered via gavage for 7 days by immunohistochemical analysis (reference value: 2.4%); format: functional; procedure, shortened: as §1
Mus musculus [10] = test: Toxicity in C57BL/6 mouse assessed as histological abnormalities of lung at 2000 mg/kg, ig after 14 consecutive days by hematoxylin/eosin dye-based microscopic analysis; format: organism-based; details: in vivo, po, 336 h; procedure, shortened: as §2
Mus musculus [11] = test: Toxicity in C57BL/6 mouse assessed as macroscopic abnormalities of spleen at 677 to 2000 mg/kg, ig after 14 consecutive days; format: organism-based; details: in vivo, po
Mus musculus [12] = test: Toxicity in C57BL/6 mouse assessed as macroscopic abnormalities of heart at 677 to 2000 mg/kg, ig after 14 consecutive days; format: organism-based; details: in vivo, po
Mus musculus [13] = test: Induction of cell proliferation in C57BL/6 mouse hippocampal neurons in CA3 region assessed as BrdU-incorporation at 0.5 uL/hr, icv for 7 days by immunohistochemical analysis (reference value: 1.4%); format: functional
Mus musculus [14] = test: Toxicity in C57BL/6 mouse assessed as macroscopic abnormalities of kidney at 677 to 2000 mg/kg, ig after 14 consecutive days; format: organism-based; details: in vivo, po
Mus musculus [15] = test: Induction of cell proliferation in C57BL/6 mouse hippocampal neurons in CA1 region assessed as BrdU-incorporation at 0.5 uL/hr, icv for 7 days by immunohistochemical analysis (reference value: 3.2%); format: functional
Mus musculus [16] = test: Toxicity in C57BL/6 mouse assessed as mortality at 677 to 2000 mg/kg, ig measured continuously during first 4 hrs, intermittently for following 24 hrs and occasionally thereafter for 14 consecutive days; format: organism-based; details: in vivo, po
Procedure, shortened: (§3)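 Adult C57BL/6 mice, 12 weeks old, given single intragastric doses of 0, 677, 1333 or 2000 mg/kg (n = 6 per dose, 3 male and 3 female). Abnormal behaviour and deaths observed continuously for the first 4 h, intermittently over the next 24 h, then occasionally for 14 days to catch delayed effects.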

Mus musculus [17] = test: Induction of cell proliferation in C57BL/6 mouse hippocampal neurons in DG region assessed as BrdU-incorporation at 30 mg/kg, po administered via gavage for 7 days by immunohistochemical analysis (reference value: 2.2%); format: functional; procedure, shortened: as §1
Mus musculus [18] = test: Toxicity in C57BL/6 mouse assessed as effect on water intake at 677 to 2000 mg/kg, ig measured continuously during first 4 hrs, intermittently for following 24 hrs and occasionally thereafter for 14 consecutive days; format: organism-based; details: in vivo, po
Mus musculus [19] = test: Toxicity in C57BL/6 mouse assessed as histological abnormalities of brain at 2000 mg/kg, ig after 14 consecutive days by hematoxylin/eosin dye-based microscopic analysis; format: organism-based; details: in vivo, po, 336 h; procedure, shortened: as §2
Mus musculus [20] = test: Toxicity in C57BL/6 mouse assessed as effect on body weight at 677 to 2000 mg/kg, ig measured continuously during first 4 hrs, intermittently for following 24 hrs and occasionally thereafter for 14 consecutive days; format: organism-based; details: in vivo, po
Mus musculus [21] = test: Induction of cell proliferation in C57BL/6 mouse hippocampal neurons in CA3 region assessed as BrdU-incorporation at 30 mg/kg, po administered via gavage for 7 days by immunohistochemical analysis (reference value: 1.5%); format: functional; procedure, shortened: as §1
Mus musculus [22] = test: Induction of cell proliferation in C57BL/6 mouse hippocampal neurons in CA2 region assessed as BrdU-incorporation at 0.5 uL/hr, icv for 7 days by immunohistochemical analysis (reference value: 2.4%); format: functional
Mus musculus [23] = test: Toxicity in C57BL/6 mouse assessed as histological abnormalities of heart at 2000 mg/kg, ig after 14 consecutive days by hematoxylin/eosin dye-based microscopic analysis; format: organism-based; details: in vivo, po; procedure, shortened: as §2
Mus musculus [24] = test: Toxicity in C57BL/6 mouse assessed as macroscopic abnormalities of intestine at 677 to 2000 mg/kg, ig after 14 consecutive days; format: organism-based; details: in vivo, po
Mus musculus [25] = test: Toxicity in C57BL/6 mouse assessed as abnormal behavior at 677 to 2000 mg/kg, ig measured continuously during first 4 hrs, intermittently for following 24 hrs and occasionally thereafter for 14 consecutive days; format: organism-based; details: in vivo, po; procedure, shortened: as §3
Mus musculus [26] = test: Toxicity in C57BL/6 mouse assessed as macroscopic abnormalities of lung at 677 to 2000 mg/kg, ig after 14 consecutive days; format: organism-based; details: in vivo, po, 336 h
[27] = Permeability of compound at 100 ug/ml after 10 hrs by PAMPA assay; format: ADME; details: read-out: permeability
PC-12 [28] = test: Induction of rat PC12 cell proliferation at 10 uM after 72 hrs by microscopic analysis; format: functional, cell-based
Procedure, shortened: (§4)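 Undifferentiated PC12 cells cultured 72 h with compound at 0.5–50 µM (images at 10 µM) or with NGF 50 ng/ml, then examined under a digital microscope.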

PC-12 [29] = test: Induction of rat PC12 cell proliferation at 0.5 to 50 uM after 72 hrs by microscopic analysis; format: functional, cell-based; procedure, shortened: as §4
PC-12 [30] = test: Cytotoxicity against rat undifferentiated PC12 cells at 0.5 to 50 uM after 72 hrs by MTT assay; format: cell-based; details: pc-12, 72 h
SH-SY5Y = test: Neuroprotective activity against t-BuOOH-induced oxidative stress in human SH-SY5Y cells assessed as inhibition ROS accumulation pre-incubated for 24 hrs before t-BuOOH challnge for 30 mins by DCFH-DA probe based fluorescence assay; format: functional, cell-based
Procedure, shortened: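 SH-SY5Y cells; test agents at 1–0.01 µM, oxidative stress induced by tert-butyl hydroperoxide; intracellular ROS read by DCFH-DA fluorescence; at least three independent experiments in sextuplicate; EC50 derived.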

Cl.Oc1cccc2ccc(-c3cc4ccc5c(c4[nH]3)OCO5)nc12
Activity (Mus musculus [1]): Non-Toxic | Activity (Mus musculus [2]): Non-Toxic | Activity (Mus musculus [3]): 8% | K [4]: 0.01183 min⁻¹ | Activity (Mus musculus [5]): 43.6% | Activity (Mus musculus [6]): Non-Toxic | Activity (Mus musculus [7]): Non-Toxic | half-life at 3 h, 100 µM ([8]; microsomes): 0.977 h | Activity (Mus musculus [9]): 7.5% | Activity (Mus musculus [10]): Non-Toxic | Activity (Mus musculus [11]): Non-Toxic | Activity (Mus musculus [12]): Non-Toxic | Activity (Mus musculus [13]): 49.3% | Activity (Mus musculus [14]): Non-Toxic | Activity (Mus musculus [15]): 61.9% | Activity (Mus musculus [16]): Non-Toxic | Activity (Mus musculus [17]): 7.6% | Activity (Mus musculus [18]): Non-Toxic | Activity (Mus musculus [19]): Non-Toxic | Activity (Mus musculus [20]): Non-Toxic | Activity (Mus musculus [21]): 3.9% | Activity (Mus musculus [22]): 56.1% | Activity (Mus musculus [23]): Non-Toxic | Activity (Mus musculus [24]): Non-Toxic | Activity (Mus musculus [25]): Non-Toxic | Activity (Mus musculus [26]): Non-Toxic

COc1cc2cc(-c3ccc4cccc(O)c4n3)[nH]c2cc1OC
Papp at 10 h, 100 ug/ml [27]: 5.2 ×10⁻⁶ cm/s

Oc1cccc2ccc(-c3cc4cc(F)ccc4[nH]3)nc12
Papp at 10 h, 100 ug/ml [27]: 10.6 ×10⁻⁶ cm/s

Oc1c(Cl)cc(Cl)c2ccc(-c3cc4cc(Cl)ccc4[nH]3)nc12
Activity (PC-12 [28]): Active | Activity (PC-12 [29]): Active

Oc1cccc2ccc(-c3cc4cc(Cl)ccc4[nH]3)nc12
Activity (PC-12 [30]): Toxic | Papp at 10 h, 100 ug/ml [27]: 9.8 ×10⁻⁶ cm/s

Cl.Oc1c(Cl)cc(Cl)c2ccc(-c3cc4cc(Cl)ccc4[nH]3)nc12
Activity (Mus musculus [1]): Non-Toxic | Activity (Mus musculus [2]): Non-Toxic | Activity (Mus musculus [3]): 4.8% | K [4]: 0.00354 min⁻¹ | Activity (Mus musculus [5]): 28.5% | Activity (Mus musculus [6]): Non-Toxic | Activity (Mus musculus [7]): Non-Toxic | half-life at 3 h, 100 µM ([8]; liver microsomes): 3.26 h | Activity (Mus musculus [9]): 5.1% | Activity (Mus musculus [10]): Non-Toxic | Activity (Mus musculus [11]): Non-Toxic | Activity (Mus musculus [12]): Non-Toxic | Activity (Mus musculus [13]): 20.3% | Activity (Mus musculus [14]): Non-Toxic | Activity (Mus musculus [15]): 15.3% | Activity (Mus musculus [16]): Non-Toxic | Activity (Mus musculus [17]): 4.4% | Activity (Mus musculus [18]): Non-Toxic | Activity (Mus musculus [19]): Non-Toxic | Activity (Mus musculus [20]): Non-Toxic | Activity (Mus musculus [21]): 4.7% | Activity (Mus musculus [22]): 18.1% | Activity (Mus musculus [23]): Non-Toxic | Activity (Mus musculus [24]): Non-Toxic | Activity (Mus musculus [25]): Non-Toxic | Activity (Mus musculus [26]): Non-Toxic

Oc1c(Cl)cc(Cl)c2ccc(-c3cc4cc5c(cc4[nH]3)OCO5)nc12
Activity (PC-12 [30]): Non-Toxic | pEC50 (SH-SY5Y): 6.48 | Papp at 10 h, 100 ug/ml [27]: 4.9 ×10⁻⁶ cm/s

Oc1ccc(-c2cc3ccccc3[nH]2)c2cccnc12
Activity (PC-12 [30]): Toxic | Papp at 10 h, 100 ug/ml [27]: 12.8 ×10⁻⁶ cm/s

Oc1c(Cl)cc(Cl)c2ccc(-c3cc4cc(F)ccc4[nH]3)nc12
Papp at 10 h, 100 ug/ml [27]: 5.3 ×10⁻⁶ cm/s | Activity (PC-12 [29]): inactive

Oc1cccc2ccc(-c3cc4ccc5c(c4[nH]3)OCO5)nc12
Activity (PC-12 [28]): Active | Activity (PC-12 [29]): Active

COc1cc2cc(-c3ccc4c(Cl)cc(Cl)c(O)c4n3)[nH]c2cc1OC
Activity (PC-12 [30]): Toxic | Papp at 10 h, 100 ug/ml [27]: 3.9 ×10⁻⁶ cm/s

Oc1c(Cl)cc(Cl)c2ccc(-c3cc4ccccc4[nH]3)nc12
Papp at 10 h, 100 ug/ml [27]: 6.6 ×10⁻⁶ cm/s | Activity (PC-12 [29]): inactive

Reference: ChEMBL document CHEMBL4118104, “Design, Synthesis, and Evaluation of Orally Bioavailable Quinoline-Indole Derivatives as Innovative Multitarget-Directed Ligands: Promotion of Cell Proliferation in the Adult Murine Hippocampus for the Treatment of Alzheimer's Disease” (J Med Chem, 2018)
